How the values were obtained:
[1] = melting temperature; fluorescence melt of hairpins on a sequencing array, two-state fit, raised by 9.35 °C to match UV melts; settings: sodium 0.088 M
Summary of the method: (§1)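 On a sequenced MiSeq flow cell, library hairpins with annealed Cy3 and quencher oligos were imaged for Cy3 fluorescence in 2.5 °C steps up to 60 °C, in 50 mM Na-HEPES pH 8.0, 25 mM NaCl. Normalisation used pre-quench Cy3 and control constructs. Bootstrapped two-state fits gave melting temperature and folding enthalpy, combined by inverse variance across four replicates and with fitted temperatures raised by 9.35 °C to match UV melts.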

[2] = folding enthalpy; higher = less favourable; fluorescence melt of hairpins on a sequencing array, two-state fit; settings: sodium 0.088 M
Summary of the method: as §1

Sequence	Tm [1] [°C]	folding enthalpy [2] [kcal/mol]
GCCCGAGGAAACTCGGAC (.(((((....))))).)	48.4	-13.1
GCCCGCGAAAGCGCAGGC ((((((....)))..)))	56.3	-20.1
GCCCGCGAAAGCGCTGGC ((((((....)))..)))	58.5	-16.5
GCCCGCGAAAGCGTAGGC ((((((....)))..)))	62.4	-22.3
GCCCGCGGAAACACGGGC (((((.(....).)))))	62.9	-47.9
GCCCGGCGAAAGCCGAGC ((.((((....)))).))	68.3	-18.4
GCCCGGCGAAAGCCTCGC ((..(((....)))..))	27.3	-6.9
GCCCGGCGAAAGCGCGGC (((..((....))..)))	61.7	-16.1
GCCCGGCGAAAGCGTGGC (((..((....))..)))	57.9	-20.2
GCCCGGTCGAAAGACGGC (((..(((....))))))	51.7	-18.1
GCCCGTCCGAAAGGAGGC (((..(((....))))))	43.6	-13.9
GCCCGTCGAAAGACGGC (((.(((....))))))	63.6	-10.7
GCCCGTTCGAAAGAAGGC (((..(((....))))))	33.1	-12.3
GCCCTACGAAAGTAAGGC (((.(((....))).)))	47.4	-31.3
GCCCTACGAAAGTACGGC (((.(((....))).)))	46.2	-27.3
GCCCTAGGAAACTAGAGC ((.((((....)))).))	34.3	-25
GCCCTATCGAAAGATGGC (((..(((....))))))	37.5	-23.5
GCCCTCGAAAGAGACGGC ((((((....)))..)))	44.8	-25.3
GCCCTCGAAAGAGAGGGC ((((((....)))..)))	59.9	-33
GCCCTCGAAAGAGATGGC ((((((....)))..)))	46.4	-23.6
GCCCTCGAAAGAGCGGC ((((((....))).)))	55.7	-37.3
GCCCTCGAAAGAGGTGGC ((((((....)))..)))	48.4	-17.7
GCCCTCGGAAACGAGAGC ((.((((....)))).))	49.1	-27.2

Sequence	Tm [1] [°C]	folding enthalpy [2] [kcal/mol]
GCCCTCGGAAACGAGGAC (.(((((....))))).)	50.3	-13.4
GCCCTGCCGAAAGGCGGC (((..(((....))))))	54.9	-9.83
GCCCTGCGAAAGCACGGC (((.(((....))).)))	52	-39.6
GCCCTGCGAAAGCAGAGC ((.((((....)))).))	60.4	-18.8
GCCCTGCGAAAGCCGGGC ((((.((....)).))))	69	-32.9
GCCCTGCGAAAGCGGTGC ((.(.((....)).).))	48	-20.2
GCCCTGCGAAAGCTAGGC (((..((....))..)))	55.2	-20.3
GCCCTGCGAAAGCTGAGC ((.(.((....)).).))	47.2	-13.9
GCCCTTCGAAAGAATGGC (((.(((....))).)))	47.4	-34.3
GCCCTTGGAAACGAGGGC (((((.(....).)))))	57.5	-41.4
GCCGAACGAAAGTTGGC (((.(((....))))))	57.2	-32.3
GCCGAAGGAAACCTCGGC (((((.(....).)))))	54.6	-34.6
GCCGACCGAAAGGTGGC (((.(((....))))))	62	-34
GCCGACGAAAGTCAGGC ((((((....))).)))	64.1	-39.5
GCCGACGAAAGTCATGGC ((((((....)))..)))	51.6	-34.5
GCCGACGAAAGTCCAGGC ((((((....)))..)))	51.7	-25.2
GCCGACGAAAGTCCGGC ((((((....))).)))	61.2	-31.1
GCCGACGAAAGTCTGGC ((((((....))).)))	58.2	-34.6
GCCGACGGAAACGCCAGC ((.(.((....)).).))	33.8	-13.3
GCCGACGGAAACGTCAGC ((.((((....)))).))	49.6	-23.6
GCCGACTCGAAAGAGGGC (((..(((....))))))	47.1	-23.1
GCCGAGAAATCGGC (((((....)))))	64.8	-28.4
GCCGAGCGAAAGCAGGGC (((..((....))..)))	57.2	-26.3

Sequence	Tm [1] [°C]	folding enthalpy [2] [kcal/mol]
GCCGAGCGAAAGCCCTGC ((.(.((....)).).))	33.5	-13.7
GCCGAGCGAAAGCCTGGC (((..((....))..)))	62.6	-17
GCCGAGCGAAAGCTGAGC ((..(((....)))..))	51.2	-11.2
GCCGAGCGAAAGCTGCGC ((..(((....)))..))	56.4	-17.8
GCCGAGGGAAACCTCAGC ((.((((....)))).))	43.1	-23.7
GCCGATCCGAAAGGAGGC (((..(((....))))))	52.7	-36.8
GCCGATGGAAACATCGAC (.(((((....))))).)	48	-16.3
GCCGCACCGAAAGGTGGC (((..(((....))))))	53.5	-8.56
GCCGCACGAAAGTGGGC (((.(((....))))))	62.8	-20.9
GCCGCAGCGAAAGCTGGC (((..(((....))))))	56.7	-9.6
GCCGCAGGAAACTGCAGC ((.((((....)))).))	49	-19
GCCGCCGAAAGGCGAGGC ((((((....)))..)))	60.6	-14.4
GCCGCCGAAAGGCTAGGC ((((((....)))..)))	60.5	-27.9
GCCGCGCGAAAGCATGGC (((..((....))..)))	60.1	-26.7
GCCGCGCGAAAGCCCTGC ((.(.((....)).).))	28.6	-12.1
GCCGCGCGAAAGCGACGC ((..(((....)))..))	55.1	-11.9
GCCGCGCGAAAGCGCAGC ((.((((....)))).))	64	-15.2
GCCGCGCGAAAGCTGGGC (((..((....))..)))	56.3	-20
GCCGCTCCGAAAGGAGGC (((..(((....))))))	55.4	-9.81
GCCGCTGGAAACAGCGAC (.(((((....))))).)	52.6	-13.9
GCCGGAGGAAACCCCGGC (((((.(....).)))))	59.6	-36
GCCGGCGAAAGCCAAGGC ((((((....)))..)))	65.3	-22.8
GCCGGCGAAAGCCCTGGC ((((((....)))..)))	56.6	-16.2

Sequence	Tm [1] [°C]	folding enthalpy [2] [kcal/mol]
GCCGGCGAAAGCCTCGGC ((((((....)))..)))	53.3	-19.9
GCCGGCGGAAACGCCAGC ((.((((....)))).))	58.5	-15.4
GCCGGCTCGAAAGAGGGC (((..(((....))))))	46.9	-19.2
GCCGGGACGAAAGTCGGC (((..(((....))))))	60.9	-29.8
GCCGGGCGAAAGCACTGC ((.(.((....)).).))	50.8	-18.6
GCCGGGCGAAAGCAGGGC (((..((....))..)))	62.2	-29
GCCGGGCGAAAGCATGGC (((..((....))..)))	64.9	-26.8
GCCGGGCGAAAGCCCAGC ((.((((....)))).))	64.8	-15.8
GCCGGGCGAAAGCCCCGC ((.((((....)))).))	54.4	-16.2
GCCGGGCGAAAGCCCTGC ((.((((....)))).))	57.2	-14.9
GCCGGGCGAAAGCCGAGC ((..(((....)))..))	57.4	-14.8
GCCGGGCGAAAGCCGTGC ((..(((....)))..))	50.2	-13.7
GCCGGGCGAAAGCGTGGC (((..((....))..)))	65.9	-36.4
GCCGGGCGAAAGCTAGGC (((..((....))..)))	66.6	-34.4
GCCGGGGGAAACCCCGAC (.(((((....))))).)	51.8	-13.2
GCCGTACCGAAAGGTGGC (((..(((....))))))	53.8	-25.1
GCCGTACGAAAGTAAGGC (((.(((....))).)))	60.1	-36.6
GCCGTAGCGAAAGCTGGC (((..(((....))))))	55.6	-31.5
GCCGTAGGAAACTGCGGC ((((.((....)).))))	61.6	-37.3
GCCGTCGAAAGACAAGGC ((((((....)))..)))	55.2	-32.8
GCCGTCGAAAGACAGGC ((((((....))).)))	65.2	-27
GCCGTCGAAAGACATGGC ((((((....)))..)))	52.1	-23.9

Reference: the array DNA melting data of Ke et al. (doi:10.1101/2024.01.08.574731)
